Results on one molecule are retold here after ChEMBL document CHEMBL1132277, “Probing the binding of indolactam-V to protein kinase C through site-directed mutagenesis and computational docking simulations” (J Med Chem, 1999).

The target of assay [1] is T1, Protein kinase C delta type (Mus musculus, UniProt P28867). Put plainly: Binding of Indolactam-V(ILV) to mutant Protein kinase C delta C1b domain (Leu20 to Gly). In a few lines: (§1)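 GST fusions of PKCδ C1b domains (wild type or point mutants) expressed in E. coli, used purified or as total lysates. Incubated 5 min at 18 °C with [3H]PDBu, phosphatidylserine, 1 mM EGTA and varying unlabelled (–)-ILV. Bound ligand separated by 35% poly(ethylene glycol) precipitation and centrifugation, then supernatant and pellet counted. Final ligand concentrations used in calculations. Where [3H]PDBu binding was insufficient, ILV affinity was left undetermined.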
T1 sequence (P28867 whole entry, the tested form may be a part): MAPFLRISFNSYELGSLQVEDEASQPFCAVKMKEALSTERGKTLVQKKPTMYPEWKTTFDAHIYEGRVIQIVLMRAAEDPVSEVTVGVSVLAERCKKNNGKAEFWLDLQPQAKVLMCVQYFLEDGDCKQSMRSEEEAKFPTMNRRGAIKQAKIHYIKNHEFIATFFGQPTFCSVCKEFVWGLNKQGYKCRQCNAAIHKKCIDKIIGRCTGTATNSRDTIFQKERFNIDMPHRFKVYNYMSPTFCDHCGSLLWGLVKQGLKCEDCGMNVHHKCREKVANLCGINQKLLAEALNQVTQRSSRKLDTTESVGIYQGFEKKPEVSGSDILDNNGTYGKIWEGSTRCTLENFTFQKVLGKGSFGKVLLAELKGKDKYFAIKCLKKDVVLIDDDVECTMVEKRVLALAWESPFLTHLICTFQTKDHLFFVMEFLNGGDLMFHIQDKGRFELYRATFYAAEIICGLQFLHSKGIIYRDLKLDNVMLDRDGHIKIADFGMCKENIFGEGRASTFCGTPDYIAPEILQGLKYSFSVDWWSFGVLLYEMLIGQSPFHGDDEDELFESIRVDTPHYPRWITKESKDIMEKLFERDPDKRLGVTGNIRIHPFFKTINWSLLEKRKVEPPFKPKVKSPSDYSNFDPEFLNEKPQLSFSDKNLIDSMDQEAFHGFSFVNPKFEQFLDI

Assay [2] deals with T1, Protein kinase C delta type. Put plainly: Binding of Indolactam-V(ILV) to mutant Protein kinase C delta C1b domain (Tyr8 to Gly). In a few lines: as §1
Assay [3] shares this target. Briefly: Binding of Indolactam-V(ILV) to mutant Protein kinase C delta C1b domain (Thr12 to Gly). Summed up:
as §1

For assay [4] the target is unchanged. Briefly: Binding of Indolactam-V(ILV) to mutant Protein kinase C delta C1b domain (Phe13 to Gly). Summed up: as §1
For assay [5] the target is unchanged. Briefly: Binding of Indolactam-V(ILV) to wild-type Protein kinase C delta C1b domain. In a few lines: as §1
For assay [6] the target is unchanged. Briefly: Binding of Indolactam-V(ILV) to mutant Protein kinase C delta C1b domain (Gln27 to Val). In a few lines:
as §1

Assay [7] has the same target. Put plainly: Binding of Indolactam-V(ILV) to mutant Protein kinase C delta C1b domain (Pro11 to Gly). Summed up:
as §1

As usually defined, the Ki is the equilibrium dissociation constant of an inhibitor or competing ligand from its target. A high value points to a looser hold on the target.

On to `CC(C)[C@H]1C(=O)N[C@H](CO)Cc2c[nH]c3cccc(c23)N1C` [INDOLACTUM], for which the inhibition constant (Ki) in assay [1] was determined as 66.2 nM; in assay [2], 658 nM; in assay [3] it was 25.3 nM; in assay [4], 10.9 nM; in assay [5], 2.01 nM; in assay [6] it was 1100 nM. The same molecule gave an inhibition constant Ki in assay [7] of 7080 nM.
